What was measured:
HEL [1] = experiment: Effective concentration required to inhibit HCMV Davis strain-induced cytopathicity in human embryonic lung (HEL) fibroblast cell cultures at day 7 of postinfection; assay type: functional, cell-based; conditions: 168 h
Summary of the method: (§1)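 Confluent HEL fibroblast monolayers were infected with 100 PFU of HCMV per well and adsorbed for 1-2 h. Residual virus was removed, and cells were kept in MEM with 2% inactivated FCS, 1% L-glutamine and 0.3% sodium bicarbonate plus varying compound concentrations. Cytopathicity was scored at day 7, and EC50 was the concentration reducing virus-induced CPE by 50% versus untreated control.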

HEL [2] = experiment: Effective concentration required to inhibit HCMV AD169 strain-induced cytopathicity in human embryonic lung (HEL) fibroblast cell cultures at day 7 of postinfection; assay type: functional, cell-based; conditions: 168 h; summary of the method: as §1
HEL [3] = experiment: Cytostatic concentration required to inhibit HEL cell proliferation measured at day 4; assay type: functional; conditions: Homo sapiens, 96 h
Summary of the method: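 Growing, subconfluent HEL cells were exposed to different compound concentrations, then trypsinized and counted with a Coulter counter. The 50% value was the concentration reducing cell number by 50% relative to untreated cells.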

HEL [4] = experiment: Minimal cytotoxic concentration required to cause a microscopically visible alteration of HEL cell morphology as measured at day 7 postinfection; assay type: functional; conditions: Homo sapiens, 168 h
Summary of the method: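 MCC was assessed within the antiviral assay on confluent HEL monolayers exposed to varying compound concentrations. It was taken at day 7 as the lowest concentration giving microscopically visible cytotoxicity (altered morphology).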

SMILES	EC50 (HEL [1]) [µM]	EC50 (HEL [2]) [µM]	CC50 (HEL [3]) [µM]	MCC (HEL [4]) [µM]
CCCCCCCCCCCCCCc1cc2cn(C3CCC(CO)O3)c(=O)nc2o1 (stereo not drawn)	40	25	> 200	200
CCCCCCCCc1cc2cn(C3CCC(CO)O3)c(=O)nc2o1 (stereo not drawn)	3	2.5	112	20
CCCCCCc1cc2cn(C3CCC(CO)O3)c(=O)nc2o1 (stereo not drawn)	> 50	32	143	200
CCCCCCCCCCCc1cc2cn(C3CCC(CO)O3)c(=O)nc2o1 (stereo not drawn)	1.2	1.4	> 200	50
CCCCCCCCCc1cc2cn(C3CCC(CO)O3)c(=O)nc2o1 (stereo not drawn)	1.3	1.2	> 200	58
CCCCCCCCCCc1cc2cn(C3CCC(CO)O3)c(=O)nc2o1 (stereo not drawn)	3.2	2.6	> 200	> 20
CCCCCCCCCCCCc1cc2cn(C3CCC(CO)O3)c(=O)nc2o1 (stereo not drawn)	5	3.7	> 200	200
Nc1ccn(C[C@@H](CO)OCP(=O)(O)O)c(=O)n1 [CIDOFOVIR]	–	–	158	> 150
O=C(O)P(=O)(O)O [FOSCARNET]	62	53	500	> 400
Nc1nc2c(ncn2COC(CO)CO)c(=O)[nH]1 [GANCICLOVIR]	3.9	2.7	> 150	> 150

Source: ChEMBL document CHEMBL1148438, “Discovery of a new family of inhibitors of human cytomegalovirus (HCMV) based upon lipophilic alkyl furano pyrimidine dideoxy nucleosides: action via a novel non-nucleosidic mechanism” (J Med Chem, 2004)
